This is a sample that favours compounds with a hit; in the whole collection about 1.8% have one here.
CHRM4 agonist = agonists of human muscarinic M4 receptor (CHRM4); activation, % at 3 µM; P08173; CHO-K1 hM4/Gqi5, Fluo-8 calcium fluorescence; vehicle 0%, full acetylcholine response 100%; hit rate 0.14% among 360,000; AID 624127;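 active = activation above the run mean over all test wells plus 3 SD, cut at about 32% in these data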;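 note: peak over basal fluorescence ratio per well then scaled between controls; 0% = DMSO wells and 100% = acetylcholine at EC100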
Target sequence (P08173 whole entry, looked up): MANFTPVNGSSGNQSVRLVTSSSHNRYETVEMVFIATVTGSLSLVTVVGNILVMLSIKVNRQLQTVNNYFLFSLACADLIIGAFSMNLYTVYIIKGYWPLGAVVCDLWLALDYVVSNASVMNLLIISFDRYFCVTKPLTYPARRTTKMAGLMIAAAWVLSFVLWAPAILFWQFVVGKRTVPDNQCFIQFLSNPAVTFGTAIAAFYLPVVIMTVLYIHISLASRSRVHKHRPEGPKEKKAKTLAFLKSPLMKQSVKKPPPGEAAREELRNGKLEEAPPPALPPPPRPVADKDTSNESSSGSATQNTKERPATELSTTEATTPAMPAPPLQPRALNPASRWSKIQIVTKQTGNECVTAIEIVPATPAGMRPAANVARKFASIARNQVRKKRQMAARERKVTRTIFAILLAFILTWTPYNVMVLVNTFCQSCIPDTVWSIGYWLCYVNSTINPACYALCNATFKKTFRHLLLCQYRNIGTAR
M4 antag = antagonists of human muscarinic M4 receptor (CHRM4). P08173. CHO-hM4 cells, ACh EC80, Fluo-8 calcium fluorescence. inhibition, % at 3 µM. hit rate 0.73% among 360,000. AID 624125;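 active = inhibition above its plate's cutoff, the mean inhibition of sample wells plus 3 SD, cut at about 27% in these data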;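 note: 0% = acetylcholine EC80 with DMSO and 100% = DMSO without agonist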
CHRM4 PAM = CHRM4 positive allosteric modulation; P08173; CHO-K1 hM4/Gqi5, Fluo-8 calcium fluorescence, ACh EC20; 0% = ACh EC20, 100% = maximal ACh; activation, % at 3 µM; hit rate 0.4% among 360,000; AID 624126;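 active = activation above its plate's cutoff, the mean activation of sample wells plus 3 SD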
M5 antag = CHRM5 antagonism in calcium assay. P08912. CHO-hM5 cells, Fluo-8 calcium fluorescence, ACh EC80. inhibition, % at 3 µM. hit rate 0.59% among 360,000;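 active = inhibition above a per-plate cutoff, the mean of that plate's test compounds plus 3 SD, cut at about 27% in these data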;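 note: 0% = acetylcholine EC80 with DMSO and 100% = DMSO without agonist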
CHRM5 PAM = CHRM5 positive allosteric modulation; activation, % at 3 µM; CHO-K1 hM5, Fluo-8 calcium, ACh EC20 PAM; 0% = ACh EC20, 100% = ACh EC100; AID 624038; hit rate 0.3% among 360,000;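 active = activation above the run cutoff, the mean activation of all test compounds plus 3 SD, cut at about 18% in these data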
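System: CHO-K1 cell line with stable human muscarinic M5 receptor expression | Also added: EC20 acetylcholine as agonist stimulus | Compound: One concentration, 3 µM final (nominal) | Timing: Fluo-8 loading 80 min at 37 °C plus 30 min room temperature | Measured by: Fluo-8 calcium dye fluorescence, kinetic read | Read-out basis: % activation, ACh-normalized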
M5 ag = CHRM5 agonism in calcium assay; P08912; CHO-K1 hM5 cells, Fluo-8 calcium fluorescence; 0% DMSO wells, 100% maximal acetylcholine response; activation, % at 3 µM; hit rate 0.19% among 360,000; AID 624037;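 active = activation above the run's mean over test compounds plus 3 SD, cut at about 23% in these data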;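 note: signal is peak over basal fluorescence ratio across the kinetic read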
Starred values were filed as active, the others as inactive.

For CC(CCc1ccccc1)N1CCN(C)CC1 (configuration not stated) the results were CHRM4 agonist 0.6, M4 antag 1.3, CHRM4 PAM 1.6, M5 antag -5.7, CHRM5 PAM 1.0 and M5 ag -5.2.
For Cc1cc(O)c(-c2cc(C(=O)Nc3ccc(S(=O)(=O)N4CCOCC4)cc3)[nH]n2)cc1C the results were CHRM4 agonist 17.3, M4 antag 19.6, CHRM4 PAM -16.0, M5 antag 1.8, CHRM5 PAM -1.0 and M5 ag 6.2.
CN(C)S(=O)(=O)c1ccc(C(=O)OCC(=O)Nc2cccnc2Cl)cc1 was read as CHRM4 agonist 3.0, M4 antag -9.4, CHRM4 PAM 6.5, M5 antag 12.6, CHRM5 PAM 2.4 and M5 ag 5.2.
Screening CCN(C(=O)CSc1nnnn1C)c1c(N)n(Cc2ccccc2)c(=O)[nH]c1=O returned CHRM4 agonist 1.9, M4 antag 2.5, CHRM4 PAM 0.6, M5 antag -4.3, CHRM5 PAM -1.1 and M5 ag 1.8.
For CC(C)C1CC(CCN)(c2ccccc2)CCO1 (configuration not stated) the results were CHRM4 agonist 0.7, M4 antag 48.1*, CHRM4 PAM -12.6, M5 antag 7.2, CHRM5 PAM 2.5 and M5 ag -12.5.
For CCSc1ccc([C@@H]2[C@@H]3C(=O)N(C)C(=O)[C@@H]3[C@]3(C(=O)OC)CCCCN23)cc1 the results were CHRM4 agonist -1.9, M4 antag 1.6, CHRM4 PAM -2.8, M5 antag 7.1, CHRM5 PAM 0.4 and M5 ag -1.6.
For O=C(CSc1nn(-c2ccccc2)c(=S)s1)Nn1cnnc1 the results were CHRM4 agonist 0.2, M4 antag -7.6, CHRM4 PAM -0.7, M5 antag -9.3, CHRM5 PAM 5.4 and M5 ag 0.3.
For CCc1nc2ccc(C(=O)Nc3cccc(NS(C)(=O)=O)c3)cn2c1N(C)CCCc1ccccc1 the results were CHRM4 agonist 6.8, M4 antag 54.3*, CHRM4 PAM -12.6, M5 antag 3.4, CHRM5 PAM -8.5 and M5 ag -1.7.
For O=C1[C@@H]2Cc3c([nH]c4ccccc34)CN2C(=O)CN1CCCO the results were CHRM4 agonist 0.2, M4 antag 1.3, CHRM4 PAM 6.4, M5 antag 5.9, CHRM5 PAM -2.1 and M5 ag -1.5.
`Cc1cccc(NC(=O)CSCC(=O)N(CCC(C)C)c2c(N)n(Cc3ccccc3)c(=O)[nH]c2=O)c1` gave CHRM4 agonist -0.1, M4 antag -0.3, CHRM4 PAM 5.6, M5 antag 1.6, CHRM5 PAM -0.8 and M5 ag -1.0.
`CC(C)=C[C@H]1C[C@H](C)[C@H]2CC[C@H](C)c3c(O[C@@H]4O[C@@H](C)[C@@H](O)[C@@H](O)[C@@H]4O)c(O)c(C)c1c32` gave CHRM4 agonist 0.3, M4 antag -9.3, CHRM4 PAM 6.2, M5 antag -5.3, CHRM5 PAM 1.9 and M5 ag 3.6.
For Cc1cccc(N2CCN(S(=O)(=O)c3c(C)[nH]c(C)c3C(=O)N3CCCC3)CC2C)c1 (configuration not stated) the results were CHRM4 agonist 0.3, M4 antag -7.9, CHRM4 PAM 7.3, M5 antag 0.9, CHRM5 PAM 0.8 and M5 ag -3.6.
CCOc1ccc(S(=O)(=O)Nc2ccc(C(=O)N3CC(C)OC(C)C3)cc2)cc1 (configuration not stated) was read as CHRM4 agonist 16.2, M4 antag 12.1, CHRM4 PAM -7.2, M5 antag 8.9, CHRM5 PAM -6.6 and M5 ag 30.0*.
C1CCN(C2CCN(c3nc4nonc4nc3N3CCSCC3)CC2)C1 was read as CHRM4 agonist 1.0, M4 antag 31.3*, CHRM4 PAM -20.0, M5 antag 6.5, CHRM5 PAM -10.9 and M5 ag -9.5.
NC(=O)c1nc(C(=O)N2CCN(c3ccccc3)CC2)c2ccccc2n1 was read as CHRM4 agonist 1.4, M4 antag -11.9, CHRM4 PAM 17.4, M5 antag -9.9, CHRM5 PAM 20.0* and M5 ag 3.4.
O=C(CCc1ccccc1)N1CCN(c2ccc([N+](=O)[O-])cc2)CC1 was read as CHRM4 agonist 10.5, M4 antag -0.5, CHRM4 PAM 29.4*, M5 antag 2.0, CHRM5 PAM -4.2 and M5 ag 0.6.
Screening O=C(c1ccc(OC2CCN(CCCc3ccccc3)CC2)cc1)N1CCCC1 returned CHRM4 agonist 1.9, M4 antag 30.5*, CHRM4 PAM -14.8, M5 antag 16.3, CHRM5 PAM -15.3 and M5 ag -8.2.
For Cc1cc(C(=O)N/N=C/c2c(C)nn(-c3ccccc3)c2C)n[nH]1 the results were CHRM4 agonist 1.3, M4 antag -2.0, CHRM4 PAM -6.2, M5 antag -13.4, CHRM5 PAM 18.7* and M5 ag -1.7.
Screening CC1CCN(S(=O)(=O)c2ccc(NC(=O)c3ccccc3F)cc2)CC1 returned CHRM4 agonist 5.5, M4 antag -0.8, CHRM4 PAM -7.6, M5 antag 10.6, CHRM5 PAM -1.1 and M5 ag 1.3.
For Cc1nn(CC(=O)N2CCN(c3ccccc3)CC2)c(C)c1[N+](=O)[O-] the results were CHRM4 agonist 2.2, M4 antag 37.4*, CHRM4 PAM -25.4, M5 antag 7.0, CHRM5 PAM 0.5 and M5 ag -2.9.
`O=C(Nc1ccc2ccccc2c1)N1CCCN(CCOc2ccccc2)CC1` gave CHRM4 agonist 1.8, M4 antag -4.4, CHRM4 PAM -0.1, M5 antag 6.4, CHRM5 PAM 5.2 and M5 ag -9.4.
`COC(=O)C1=C(C)NC(C)=C(C(=O)OCCN(C)Cc2ccccc2)C1c1cccc([N+](=O)[O-])c1` (configuration not stated) gave CHRM4 agonist 16.7, M4 antag 34.9*, CHRM4 PAM -17.8, M5 antag 17.4, CHRM5 PAM -19.2 and M5 ag 3.1.
Screening CCCCNc1c(-c2ccc(SC(C)CC)c(OC)c2)nc2ccc(C)cn12 (configuration not stated) returned CHRM4 agonist 16.3, M4 antag 54.6*, CHRM4 PAM -12.4, M5 antag 37.4*, CHRM5 PAM -36.1 and M5 ag -5.1.
`CN1C(=O)/C(=C/c2ccccc2OCc2ccc(F)cc2)N(C)C1=S` gave CHRM4 agonist -1.4, M4 antag 97.1*, CHRM4 PAM -37.8, M5 antag 77.4*, CHRM5 PAM -19.6 and M5 ag -7.1.
Screening O=C(Nc1cccc(C(=O)O)c1)/C(=C\c1ccccc1Cl)NC(=O)c1ccco1 returned CHRM4 agonist 2.7, M4 antag -0.4, CHRM4 PAM 21.0*, M5 antag -3.0, CHRM5 PAM 2.2 and M5 ag -2.9.
For c1ccc(CC2CCN(c3ncnc4sccc34)CC2)cc1 the results were CHRM4 agonist 11.9, M4 antag 20.4, CHRM4 PAM -22.6, M5 antag 37.9*, CHRM5 PAM -31.5 and M5 ag -0.9.
